Measured values taken from ChEMBL document CHEMBL1148693, “Expeditious and convenient synthesis of pregnanes and its glycosides as potential anti-dyslipidemic and anti-oxidant agents” (2007).

Legend:
Assay type in all cases: functional
[1] = Superoxide radical scavenging activity assessed by measuring formazone produced at 400 ug/kg; settings: in the assay text read “400 ug/ml” for “400 ug/kg”
Outline: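 Superoxide generated enzymatically with xanthine ([…]), xanthine oxidase (0.04 U) and nitroblue tetrazolium, in 100 mM phosphate buffer, pH 8.2. Samples were sonicated in buffer and added at […], 37 °C for 30 min. Stopped with 0.5 mL glacial acetic acid; formazan read at 560 nm. Percent inhibition from ε 7.2×10³ M⁻¹cm⁻¹.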

[2] = Hydroxy radical scavenging activity assessed by measuring malondialdehyde produced at 400 ug/kg by thiobarbituric acid method; settings: in the assay text read “400 ug/ml” for “400 ug/kg”
Outline: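 Non-enzymic hydroxyl-radical generation: deoxyribose 2.8 mM, FeSO4 2 mM, sodium ascorbate 2.0 mM and H2O2 2.8 mM in 50 mM KH2PO4, pH 7.4. Run with or without test compound at […], 37 °C for 90 min. Compared with compound-free reaction by Student's t-test.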

Rattus norvegicus [3] = assay: Decrease in total cholesterol level in WR-1339-induced hyperlipidemic rat plasma at 400 mg/kg, po; design: scale not given: the % may be the effect or the level left
Outline: (§1)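 Male adult Charles Foster rats (200–225 g), six per group. Triton WR-1339 400 mg/kg b.w. ip; treatment suspended in water with 0.2% w/v gum acacia, given po at the same time; diet withdrawn. Vehicle controls were included. After 18 h, under thiopentone anaesthesia, retro-orbital blood was collected into EDTA. Plasma was diluted 1:3 in saline and assayed enzymatically on an autoanalyzer. Percent change vs triton-only group, Student's t-test.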

Rattus norvegicus [4] = assay: Decrease in triglyceride level in WR-1339-induced hyperlipidemic rat plasma at 400 mg/kg, po; design: scale not given: the % may be the effect or the level left; outline: as §1
Rattus norvegicus [5] = assay: Decrease in phospholipid level in WR-1339-induced hyperlipidemic rat plasma at 400 mg/kg, po; design: scale not given: the % may be the effect or the level left; outline: as §1
Rattus norvegicus [6] = assay: Decrease in total cholesterol level in WR-1339-induced hyperlipidemic rat plasma at 100 mg/kg, po; design: scale not given: the % may be the effect or the level left; outline: as §1
Rattus norvegicus [7] = assay: Decrease in triglyceride level in WR-1339-induced hyperlipidemic rat plasma at 100 mg/kg, po; design: scale not given: the % may be the effect or the level left; outline: as §1
Rattus norvegicus [8] = assay: Decrease in phospholipid level in WR-1339-induced hyperlipidemic rat plasma at 100 mg/kg, po; design: scale not given: the % may be the effect or the level left; outline: as §1

Compound	Activity [1]	Activity [2]	Activity (Rattus norvegicus [3])	Activity (Rattus norvegicus [4])	Activity (Rattus norvegicus [5])	Activity (Rattus norvegicus [6])	Activity (Rattus norvegicus [7])	Activity (Rattus norvegicus [8])
CC(=O)O[C@@H]1[C@@H](OC(C)=O)[C@H](C)O[C@@H](OCCO[C@@H]2C[C@H]3[C@@H]4CC=C5C[C@@H](O)CC[C@]5(C)[C@H]4CC[C@]3(C)[C@H]2C(C)=O)[C@@H]1OC(C)=O	12.8 nmol/min	39.02 nmol/h						
C/C(=N\OCCCCCBr)C1=CC[C@H]2[C@@H]3CC=C4C[C@@H](O)CC[C@]4(C)[C@H]3CC[C@]12C	15.33 nmol/min	38.52 nmol/h	-4%	-5%	-5%			
CC(=O)C1=CC[C@H]2[C@@H]3CC=C4C[C@@H](OC(=O)c5ccccc5Cl)CC[C@]4(C)[C@H]3CC[C@]12C	14.33 nmol/min	35.01 nmol/h	-21%	-14%	-17%			
CC(=O)[C@H]1[C@H](OCCO)C[C@H]2[C@@H]3CC=C4C[C@@H](O)CC[C@]4(C)[C@H]3CC[C@@]21C	7.83 nmol/min	36.12 nmol/h	-13%	-11%	-8%			
CC(=O)C1=CC[C@H]2[C@@H]3CC=C4C[C@@H](OC(=O)c5ccc(Cl)cc5)CC[C@]4(C)[C@H]3CC[C@]12C	11.1 nmol/min	27.16 nmol/h	-27%	-25%	-27%			
CC(=O)OC[C@H]1O[C@H](OCCO[C@@H]2C[C@H]3[C@@H]4CC=C5C[C@@H](O)CC[C@]5(C)[C@H]4CC[C@]3(C)[C@H]2C(C)=O)[C@@H](OC(C)=O)[C@@H](OC(C)=O)[C@@H]1OC(C)=O	13.22 nmol/min	35.05 nmol/h						
CC(=O)OCCO[C@@H]1C[C@H]2[C@@H]3CC=C4C[C@@H](OC(C)=O)CC[C@]4(C)[C@H]3CC[C@]2(C)[C@H]1[C@H](C)OC(C)=O	12.63 nmol/min	33.9 nmol/h	-18%	-13%	-14%			
Cc1ccc(C)c(OCCCC(C)(C)C(=O)O)c1 [GEMFIBROZIL]						-37%	-32%	-36%
C[C@H](O)[C@H]1[C@H](OCCO)C[C@H]2[C@@H]3CC=C4C[C@@H](O)CC[C@]4(C)[C@H]3CC[C@]12C	9.33 nmol/min	31.09 nmol/h	-23%	-26%	-25%			
CC(=O)OCCO[C@@H]1C[C@H]2[C@@H]3CC=C4C[C@@H](OC(C)=O)CC[C@]4(C)[C@H]3CC[C@]2(C)[C@H]1C(C)=O	21.5 nmol/min	41.5 nmol/h	-13%	-16%	-13%			
